Measured values published in PMC12650307 (RSC Advances, 2025).

Assays:
[1] = target: CDK2 (Homo sapiens, UniProt P24941); experiment: In vitro CDK2 enzyme inhibition; format: biochemical
[2] = test system: MCF-7 cells; experiment: MTT cytotoxicity assay, MCF-7; format: cell-based; settings: Homo sapiens, MCF7, 48 h, read-out: IC50 MCF-7
[3] = test system: HepG2 cells; experiment: MTT cytotoxicity assay, HepG2; format: cell-based; settings: Homo sapiens, HepG2, 48 h, read-out: IC50 HepG2
[4] = test system: MCF-7 cells; experiment: Cell cycle analysis; format: cell-based, human
Summary of the method: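 MCF-7 cells were exposed for 48 h, harvested by trypsinization and washed twice in PBS. Fixed in ice-cold 60% (w/w) ethanol at 4 °C for 12 h, then rewashed in PBS. Stained 30 min in buffer with RNase and propidium iodide. Flow cytometry gave the % of cells in G1, S and G2, with untreated MCF-7 as control.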

[5] = test system: Bcl-2; experiment: Bcl-2 level by ELISA in treated MCF-7 cells; format: cell-based, human
[6] = test system: Bax; experiment: Bax level by ELISA in treated MCF-7 cells; format: cell-based, human
[7] = test system: MCF-7 cells; experiment: Annexin V-FITC/PI apoptosis assay; format: cell-based, human; settings: MCF-7, 48 h at IC50
Summary of the method: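 Treated MCF-7 cells for 48 h, then trypsinized and washed in PBS. Stained with annexin V-FITC plus propidium iodide at room temperature in the dark, per kit instructions, then read on a FACScan flow cytometer. Quadrants: upper left necrotic, upper right late apoptotic, lower right early apoptotic, lower left living. Untreated MCF-7 served as control.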

Cc1cccc(N=Nc2c(N)nn(-c3ccccn3)c2N)c1 [Compound 2, 1-(2-Pyridinyl)-4-(3-tolyldiazenyl)-1H-pyrazole-3,5-diamine]
IC50 [1]: 1.05 ± 0.2 µM

CC(=O)c1ccc(N=Nc2c(N)nn(-c3ccccn3)c2N)cc1 [Compound 3, 1-(4-((3,5-Diamino-1-(2-pyridinyl)-1H-pyrazol-4-yl)diazenyl)phenyl)ethan-1-one]
IC50 [1]: 1.2 ± 0.15 µM

Nc1nn(-c2ccccn2)c(N)c1N=Nc1ccc(S(=O)(=O)O)cc1 [Compound 4, 4-((3,5-Diamino-1-(2-pyridinyl)-1H-pyrazol-4-yl)diazenyl)benzenesulfonic acid]
IC50 [2]: 48.7 ± 2.8 µM
IC50 [1]: 0.75 ± 0.05 µM
IC50 [3]: 53.8 ± 3.2 µM

Nc1nn(-c2ccccn2)c(N)c1N=Nc1ccc(C(=O)O)c(O)c1 [Compound 5, 4-((3,5-Diamino-1-(2-pyridinyl)-1H-pyrazol-4-yl)diazenyl)-2-hydroxybenzoic acid]
fold increase in S phase in comparison to control ([4]; MCF-7): 1.2 fold
% S ([4]; MCF-7, 48 h at its IC50, control 35.52): 41.02%
% G1 ([4]; MCF-7, 48 h at its IC50, control 38.02): 11.98%
IC50 [2]: 8.03 ± 0.6 µM
decrease of anti-apoptotic Bcl-2 level in comparison with control [5]: 3 fold
Bcl-2 ([5]; control 5.31 ± 0.5): 1.72 ± 0.08 ng/mL
Bcl-2 FLD ([5]; relative to control = 1): 0.3
CDK2 inhibitory activity relative to roscovitine [1]: 2 fold
IC50 [1]: 0.56 ± 0.03 µM
Bax/Bcl-2 ratio in comparison with control [6]: approximately 20 fold
Bax ([6]; control 57.22 ± 0.9): 369.15 ± 0.7 pg/mL
Bax FLD ([6]; relative to control = 1): 6.45 fold
Late apoptosis ([7]; control 0.04): 8.10%
Necrosis ([7]; control 0.18): 0.02%
Early apoptosis ([7]; control 0.43): 71.1%
Total (apoptosis/necrosis) ([7]; control 0.65): 79.22
IC50 [3]: 13.1 ± 1.1 µM

NC(N)=NS(=O)(=O)c1ccc(N=Nc2c(N)nn(-c3ccccn3)c2N)cc1 [Compound 6, 4-((3,5-Diamino-1-(2-pyridinyl)-1H-pyrazol-4-yl)diazenyl)-N-(diaminomethylene)benzenesulfonamide]
IC50 [2]: 26.1 ± 1.7 µM
CDK2 inhibitory activity relative to roscovitine [1]: 2 fold
IC50 [1]: 0.46 ± 0.02 µM
IC50 [3]: 22.8 ± 1.5 µM

Nc1nn(-c2ccccn2)c(N)c1N=Nc1ccc(N=Nc2ccccc2)cc1 [Compound 7, 4-((4-(Phenyldiazenyl)phenyl)diazenyl)-1-(2-pyridinyl)-1H-pyrazole-3,5-diamine]
IC50 [2]: 35.1 ± 2.2 µM
IC50 [1]: 0.77 ± 0.05 µM
IC50 [3]: 67.1 ± 3.5 µM

Nc1nn(-c2ccccn2)c(N)c1N=Nc1cc(Cl)c(Cl)cc1Cl [Compound 8, 1-(2-Pyridinyl)-4-((2,4,5-trichlorophenyl)diazenyl)-1H-pyrazole-3,5-diamine]
IC50 [1]: 1.46 ± 0.5 µM

Nc1nn(-c2ccccn2)c(N)c1N=Nc1cccc([N+](=O)[O-])c1 [Compound 9, 4-((3-Nitrophenyl)diazenyl)-1-(2-pyridinyl)-1H-pyrazole-3,5-diamine]
IC50 [1]: 1.5 ± 0.7 µM

COc1ccc(N=Nc2c(N)nn(-c3ccccn3)c2N)cc1 [Compound 10, 4-((4-Methoxyphenyl)diazenyl)-1-(2-pyridinyl)-1H-pyrazole-3,5-diamine]
IC50 [2]: 15.4 ± 1.2 µM
IC50 [1]: 0.85 ± 0.05 µM
IC50 [3]: 41.6 ± 2.4 µM

Nc1nn(-c2ccccn2)c(N)c1N=Nc1ccccc1Cl [Compound 11, 4-((2-Chlorophenyl)diazenyl)-1-(2-pyridinyl)-1H-pyrazole-3,5-diamine]
IC50 [2]: 61.8 ± 3.4 µM
CDK2 inhibitory activity relative to roscovitine [1]: 2 fold
IC50 [1]: 0.45 ± 0.02 µM
IC50 [3]: 74.2 ± 3.8 µM

Nc1nn(-c2ccccn2)c(N)c1N=Nc1nccs1 [Compound 12, 1-(Pyridin-2-yl)-4-(thiazol-2-yldiazenyl)-1H-pyrazole-3,5-diamine]
IC50 [1]: 1.24 ± 0.85 µM

COc1cccc2c1C(=O)c1c(O)c3c(c(O)c1C2=O)C[C@@](O)(C(=O)CO)C[C@@H]3O[C@H]1C[C@H](N)[C@H](O)[C@H](C)O1 [DOX, doxorubicin, reference compound]
IC50 [3]: 4.5 ± 0.2 µM
